# Measurements gathered from unrelated publications.
# Sample: plasma
SMILES,host,route,dose,notes,bioavailability [%]
CNC(=O)c1cccc(-c2ccc([C@@H](O)[C@H]3O[C@H](CO)[C@@H](O)[C@H](O)[C@@H]3O)c(C)c2)c1,male Sprague-Dawley rat,oral,10 mg/kg,single dose,1.95
Oc1c(Br)cc(Cl)c2cccnc12,Sprague-Dawley rat,oral,20 mg/kg,,39
Oc1c(-c2cccnc2)cnn1-c1ccccn1,rat,oral,30 mg/kg,,35
COc1c(C#N)ccnc1N1C2CCC1CN(C(=O)c1cccnc1-n1cccn1)C2,rat,oral,30 mg/kg,,8.5
CC[C@H](C)[C@H](NC(=O)[C@H](Cc1ccccc1)NC(=O)[C@H](CCC(=O)O)NC(=O)[C@H](CCCNC(=N)N)NC(=O)[C@H](C)NC(=O)[C@H](C)NC(=O)[C@H](CCC(N)=O)NC(=O)[C@H](CCC(=O)O)NC(=O)[C@H](CCC(=O)O)NC(=O)[C@H](CC(C)C)NC(=O)[C@H](Cc1ccc(O)cc1)NC(=O)[C@H](CO)NC(=O)[C@H](CO)NC(=O)[C@@H](NC(=O)[C@H](CC(=O)O)NC(=O)[C@H](CO)NC(=O)[C@@H](NC(=O)[C@H](Cc1ccccc1)NC(=O)[C@@H](NC(=O)CNC(=O)[C@H](CCC(=O)O)NC(=O)[C@H](C)NC(=O)CCc1c[nH]cn1)[C@@H](C)O)[C@@H](C)O)C(C)C)C(=O)N[C@@H](C)C(=O)N[C@@H](Cc1c[nH]c2ccccc12)C(=O)N[C@@H](CC(C)C)C(=O)N[C@H](C(=O)N[C@@H](CCCNC(=N)N)C(=O)NCC(=O)N[C@@H](CCCNC(=N)N)C(=O)N[C@@H](CCCCNC(=O)COCCOCCNC(=O)COCCOCCNC(=O)CC[C@H](NC(=O)CCCCCCCCCCCCCCCCC(=O)O)C(=O)O)C(=O)O)C(C)C,rat,subcutaneous,20 nmol/kg,,38.7
COCCOC(=O)C1=C(C)NC(C)=C(C(=O)OC(C)C)C1c1cccc([N+](=O)[O-])c1 (stereo not shown),male Sprague-Dawley rat,oral,12 mg/kg,,21.9
Cc1cc(C(=O)O)nc(N2C[C@H]3C[C@@H](c4ccccc4C(F)(F)F)C[C@H]3C2)n1,Sprague-Dawley rat,oral,12.7 µmol/kg,single dose,> 100
COc1ccc2c(Cc3ccccc3F)c3n(c(=O)c2c1OC)CCc1cc2c(cc1-3)OCO2,rat,oral,5 mg/kg,,15
CCc1cc(OC)c2nccc(N3CCc4c(cc(Cn5ccnc5)cc4-c4cn(C)nc4C(F)(F)F)C3=O)c2c1,male Sprague-Dawley rat,oral,50 mg/kg,,65
Cn1cc(-c2cc(N3CCCCS3(=O)=O)ccc2Oc2ccc(F)cc2F)c2c(F)c[nH]c2c1=O,Sprague-Dawley rat,oral,3 mg/kg,,20 to 30
CCOC(=O)[C@@]12C[C@@H]1[C@@H](n1ccc3c(NC)nc(C#Cc4ccc(Cl)s4)nc31)[C@H](O)[C@@H]2O,male Sprague-Dawley rat,oral,3 mg/kg,,92.3
N#Cc1ccc(-c2ccc(C[C@@H](C#N)NC(=O)C3(N)CCOCC3)cc2)cc1,Sprague-Dawley rat,oral,3 mg/kg,,92
C=CC(=O)Nc1cc(Nc2nccc(Nc3cc(Cl)c(F)cc3C(C)(C)O)n2)c(OC)cc1N1CC[C@@H](N(C)C)C1,Wistar rat,oral,3 mg/kg,,39.6
Oc1c(-n2ccnn2)cnn1-c1cc(N2CCOCC2)ncn1,male rat,oral,5 mg/kg,,34
Cc1c(-c2ccccc2)cccc1N1C(=O)c2cc(CN[C@H](C(=O)O)C(C)O)c(OCc3cccc(C#N)c3)cc2C1=O (stereo partly shown),Sprague-Dawley rat,oral,50 mg/kg,,0.31
CC(C)(O)[C@H]1CC[C@H](Nc2ccc3ncc(-c4cccc(C(F)(F)F)c4)n3n2)CC1,female Sprague-Dawley rat,oral,40 mg/kg,,39
